Screening results (PubChem)
CaV13 FRET inh: Primary screen for inhibitors of IQ motif and Ca2+-dependent inactivation inhibitor domain binding in CACNA1D, Förster resonance energy transfer in living cells, …; HEK cells, CFP/YFP FRET ICDI-IQ, plate reader, 10 min; percent FRET-ratio fall versus neutral wells; inhibition, % at 12.3 µM; hit rate 0.098% among 340,000;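 active = mean replicate inhibition of at least 30% and at least 1% of replicates passing that level; inconclusive = only one of the two criteria is met; inactive = neither criterion is met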;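 note: 0% = median of the neutral control wells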
Hck Nef HTS: inhibitors of human Hck kinase activated by Nef | Recombinant Hck-YEEI plus Nef, Z-Lyte FRET kinase assay | hit rate 0.68% among 220,000 | inhibition, % at 20 µM;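 active = Hck-Nef kinase inhibition above about 50%, limit read from the data; inactive = inhibition below that limit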;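 note: 0% = DMSO with Hck plus Nef and 100% = Hck alone without Nef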
Runt-CBFb FRET: inhibitors of human RUNX1 Runt domain binding to CBFb; Q01196+Q13951; inhibition, % at 20 µM; hit rate 0.46% among 220,000; Cerulean-Runt/Venus-CBFb FRET ratio 530/480, 1 h;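 active = inhibition over about 50% at 20 µM in the single-dose screen, limit read from the data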;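 note: 0% = DMSO wells and 100% = excess unlabeled CBFb competitor control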
Target sequence (Q01196 whole entry, looked up, the tested form may be a part): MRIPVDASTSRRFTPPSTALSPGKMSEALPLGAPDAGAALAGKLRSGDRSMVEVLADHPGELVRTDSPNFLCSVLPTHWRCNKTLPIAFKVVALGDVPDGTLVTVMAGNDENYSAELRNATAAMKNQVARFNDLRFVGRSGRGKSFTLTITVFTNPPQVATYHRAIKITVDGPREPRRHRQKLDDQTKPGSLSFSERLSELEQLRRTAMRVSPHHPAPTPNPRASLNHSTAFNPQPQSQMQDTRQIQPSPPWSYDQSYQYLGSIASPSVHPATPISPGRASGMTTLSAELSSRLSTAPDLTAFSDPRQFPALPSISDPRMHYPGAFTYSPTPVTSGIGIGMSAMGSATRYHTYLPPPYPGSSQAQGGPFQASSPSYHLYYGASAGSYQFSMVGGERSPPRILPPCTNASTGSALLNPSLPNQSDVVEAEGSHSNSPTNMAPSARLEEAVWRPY
Target sequence (Q13951 whole entry, looked up, the tested form may be a part): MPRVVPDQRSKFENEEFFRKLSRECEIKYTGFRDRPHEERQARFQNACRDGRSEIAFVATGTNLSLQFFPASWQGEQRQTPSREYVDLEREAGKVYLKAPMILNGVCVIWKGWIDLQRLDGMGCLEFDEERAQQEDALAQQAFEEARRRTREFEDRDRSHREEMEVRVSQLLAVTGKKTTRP
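Measured by: fluorescence energy transfer, 422 nm excitation, 530/480 nm emission; test system: Cerulean-tagged RUNX1 Runt domain (FRET donor) fusion protein; buffer or medium: Tris pH 7.5 buffer with BSA; compound: one dose, 20 µM compound, 1% DMSO; times: two 1 h room-temperature incubations shielded from light; benchmarks: unlabeled CBFb 5 µM, positive control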
Runt-SMMHC FRET: inhibitors of human RUNX1 Runt domain binding to CBFb-SMMHC; hit rate 0.74% among 220,000; inhibition, % at 20 µM; AID 1434; Cerulean-Runt/Venus-CBFb-SMMHC FRET ratio 530/480, 1 h; Q01196+Q13951;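 active = mean inhibition across duplicate retests at 20 µM reaching about 50%, limit read from the data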;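 note: 0% = DMSO wells and 100% = wells with excess untagged CBFb-SMMHC; inhibitors lower the FRET ratio by blocking Runt binding to CBFb-SMMHC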
RanGTP-Impb inh: disruptors of Ran-importin-beta complex formation – biochemical, FRET, CFP-Ran, YFP-importin-beta, homogeneous, primary screen; cell-free CFP-Ran/YFP-importin-beta FRET ratio; inhibition, % (concentration not given with the values); hit rate 1.1% among 300,000; AID 2216;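 active = more than half of the replicate wells show a fall in the fluorescence ratio signal beyond about 16%, limit read from the data, passing the limit was not always enough; inconclusive = exactly half of the replicate wells pass the set limit; inactive = fewer than half of replicates pass the limit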;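 note: 0% = DMSO wells and 100% = Ran loaded with GDP instead of GTP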
Hck Nef conf: confirmation of Hck-Nef kinase inhibitors. shares compounds with Hck Nef HTS. Recombinant Hck-YEEI:Nef, Z-Lyte FRET kinase assay. calls only at 10 µM. hit rate 28% among 1,300;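 active = average inhibition of at least 50%, with Z-scores no higher than 3 in both the phospho-tyrosine peptide and fluorescence counterscreens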
Numbers without * were called inactive; i = inactive; ? = inconclusive; . = no result given; + = active, no number. An excerpt weighted towards active compounds, which were near 1.5% of everything screened.

SMILES | CaV13 FRET inh | Hck Nef HTS | Runt-CBFb FRET | Runt-SMMHC FRET | RanGTP-Impb inh | Hck Nef conf
CCOC(=O)c1[nH]c2ccccc2c1NC(=S)Nc1cc(C)ccc1C | -6.3 | 56.8* | -1.7 | -6.3 | -15.4 | i
C#CCn1c(=NC(=O)c2sc3ccccc3c2Cl)sc2cc(S(N)(=O)=O)ccc21 | -1.8 | 61.8* | -18.4 | -30.8 | 2.6 | +
Fc1cccc(/C=N/Nc2ncnc3nc[nH]c23)c1 | -10.3 | 64.8* | -0.1 | -6.1 | 1.7 | +
CC/C(C)=N/Nc1nc(-c2cc3cccc(OC)c3oc2=O)cs1 | -4.9 | 57.2* | 10.6 | -13.9 | 0.3 | i
O=C(Nc1ccccc1F)c1ccc(CN2CCc3ccccc3C2)cc1 | -0.6 | . | . | . | ? | .
Cc1c(N=C2C=C(Br)C(=O)C(Br)=C2)c(=O)n(-c2ccccc2)n1C | -4.3 | 50.1* | 17.0 | 13.2 | . | i
CC(=O)Nc1sc(N/N=C\c2ccc(O)cc2)nc1-c1cccs1 | -9.7 | 59.6* | 15.3 | -2.7 | 3.9 | i
COc1cc(OC)cc(C(=O)N=c2sc3ccccc3n2C)c1 | -3.6 | 81.4* | -3.6 | -6.0 | 1.6 | i
CC1=NOC(=O)/C1=C\c1ccc(-c2ccc(Br)cc2)o1 | 2.5 | 113.2* | . | 23.5 | 0.6 | i
CCCCOc1ccc(/C=C/C(=O)N(CC)CC(=O)Nc2ccc3c(c2)OCCO3)cc1OC | -5.3 | . | . | . | 5.0 | .
Cc1cc(CNC(=O)COc2ccc(F)cc2Cl)cc(C)c1O | 5.1 | -1.4 | -0.2 | -4.6 | 1.8 | .
O=C(N=Nc1c(O)[nH]c2ccccc12)c1ccc(CN2CCOCC2)cc1 | 8.9 | 94.5* | 1.1 | 3.0 | -2.6 | +
CC(=O)c1c(OC(=O)c2ccco2)c2ccccc2n1C | -3.1 | -2.2 | -0.4 | -2.9 | 3.9 | .
N#C/C(=C\c1ccc(-c2cccc([N+](=O)[O-])c2)o1)C(=O)Nc1nc(-c2cccs2)cs1 | -2.2 | 74.7* | -2.4 | -15.4 | -1.6 | +
COc1cc(NC(=O)c2cc(-c3ccc(C)cc3)on2)cc(OC)c1OC | -1.3 | . | . | . | 1.7 | .
CC(NS(=O)(=O)c1ccccc1)C(=O)Nc1ccc2c(c1)OCCO2 (centres undefined) | -5.6 | . | . | . | -1.2 | .
COc1cccc(N=c2oc3ccc(OC)cc3cc2-c2nc3ccccc3[nH]2)c1 | -9.3 | 99.2* | -16.9 | -20.3 | -2.6 | +
O=C1CCCC2=C1C(c1cccc(O)c1)c1c(ccc3ncccc13)N2 (centres undefined) | -5.7 | 64.9* | 4.0 | 2.2 | 1.7 | i
Cc1ccc(C(=O)Nc2nnc(CC(=O)N/N=C/c3ccc(O)c(O)c3)s2)cc1 | -4.0 | . | . | . | 3.7 | .
CCCn1nc(NC(=O)C2CCCO2)c2cc3ccc(C)cc3nc21 (centres undefined) | -13.4 | 28.3 | 18.0 | 29.1 | 20.9* | .
NC(=O)c1nn(-c2ccc(Oc3ccccc3)cc2)c(=O)cc1O | -3.1 | 82.2* | -0.9 | 13.5 | -3.0 | +
O=C(COC(=O)CC1SC(N2CCCC2)=NC1=O)Nc1ccc(Br)cc1 (centres undefined) | -1.7 | . | . | . | . | .
COc1ccc(NC(=S)N2CCN(CCN3C(=O)c4cccc5cccc(c45)C3=O)CC2)cc1 | 7.5 | 129.1* | -1.2 | -2.0 | 2.6 | i
Cc1ccccc1CNC(=O)CCNS(=O)(=O)c1ccc(OC(F)(F)F)cc1 | -6.9 | . | . | . | . | .
Cc1cn(-c2cc(C(=O)Nc3ccc(C)c(NC(=O)C(=O)c4c[nH]c5ccccc45)c3)cc(C(F)(F)F)c2)cn1 | -2.8 | 55.4* | -1.7 | -0.8 | 4.6 | i
SMILES | CaV13 FRET inh | Hck Nef HTS | Runt-CBFb FRET | Runt-SMMHC FRET | RanGTP-Impb inh | Hck Nef conf
Cc1ccccc1Nc1ncnc2c1cnn2-c1ccccc1 | -7.6 | 56.0* | 0.9 | 2.1 | -1.1 | +
O=C(/C=C\c1ccco1)NC(=S)Nc1ccccc1O | -16.5 | 58.7* | -5.5 | -9.5 | 1.9 | i
CC1CN(C(=O)c2ccc(NS(=O)(=O)c3ccc(F)c(F)c3)cc2)CC(C)O1 (centres undefined) | -6.0 | . | . | . | 7.5 | .
Cc1ccsc1/C=N\Nc1cn[nH]c(=O)c1Cl | -3.0 | 73.8* | 0.7 | -4.9 | -0.6 | +
COC(=O)[C@]12CCCCC=C1N(CCc1ccc(OC)c(OC)c1)C(=O)[C@H](CC(=O)N1CCCCC1)C2 | -8.4 | . | . | . | . | .
O=C(O)COc1ccccc1/C=N/Nc1ccc(S(=O)(=O)Nc2ccc(Cl)cc2)cc1[N+](=O)[O-] | 8.3 | 104.3* | -10.6 | -16.7 | -0.4 | i
CCN(CCO)c1nc(SC)nc2c1sc1nc(-c3ccco3)c3c(c12)CCC3 | . | 67.7* | -13.3 | -130.6 | 1.8 | i
NC(=S)NN=C(c1ccc(Br)cc1)C1CC1 | -6.3 | . | . | . | . | .
Cc1oc(-c2ccccc2F)nc1CS(=O)CC(=O)NC1CC1 (centres undefined) | -2.7 | . | . | . | -0.1 | .
OCCCNc1nc(-c2ccc(Cl)cc2)nc2ccccc12 | -4.0 | . | . | . | 4.1 | .
CC1=CC(C)[C@H](/C=N/n2c(=O)[nH]c3c([nH]c4ccc(Br)cc43)c2=O)C(C)C1 (some centres undefined) | 1.8 | 60.7* | . | 4.5 | -55.0 | i
COc1cccc(CNC(=O)c2ccc(CS(=O)Cc3ccc(C)cc3)o2)c1 (centres undefined) | -4.6 | . | . | . | ? | .
c1ccc2c3c([nH]c2c1)-c1[nH]ncc1CC3 | . | 42.1 | -0.7 | -12.9 | -3.9 | .
CSc1ccccc1NC(=O)c1cc(-c2cccnc2)nc2ccc(Br)cc12 | -6.1 | 57.1* | -2.3 | -3.0 | -0.2 | i
CCCn1c(=NC(=O)c2ccco2)c(C(=O)OCC)cc2c(=O)n3ccccc3nc21 | . | 62.5* | 18.7 | 56.2* | 116.4* | i
CC(=O)OCC1=C(C(=O)O)N2C(=O)C(NC(=O)c3ccc(COc4ccc(Cl)cc4)o3)C2SC1 (centres undefined) | -5.0 | 63.6* | 6.6 | -2.0 | -1.2 | i
Cc1ccc(S(=O)(=O)c2c(N)n(CC3CCOC3)c3nc4ccccc4nc23)cc1 (centres undefined) | . | 37.4 | 7.2 | 19.0 | 0.4 | .
CC(=O)c1ccc(OC(=O)C2CSC3(C)CCC(=O)N23)cc1 (centres undefined) | -6.1 | . | . | . | . | .
COc1ccc(Br)c(Cn2c(C)c(C(=O)NCc3ccccc3C(F)(F)F)sc2=O)c1 | 29.5 | . | . | . | . | .
Cc1cc(C(=O)CSc2ncnc3ccccc23)c(C)n1C1CC1 | -1.7 | . | . | . | . | .
O=C1N=c2ccccc2=C1c1sc(Nc2ccc(O)cc2)nc1O | -4.7 | 86.5* | -10.4 | -3.0 | . | +
CC1(C)OC1COc1c2ccoc2cc2oc(=O)ccc12 (centres undefined) | -4.8 | 23.2 | 4.9 | 8.0 | 0.4 | .
Nc1cc2ccncc2c2ccccc12 | -3.0 | 52.4* | 11.5 | 27.9 | 11.2 | i
